The test system of one data set is Hepatitis C virus. The experiment in a line: Antiviral activity against HCV infected in human […] cells assessed as inhibition of viral RNA replication. The data set is classed as functional, organism-based, Hepacivirus hominis. The method, boiled down:
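Replicon assay: subgenomic HCV RNA replication in Huh-7 cells carrying a bicistronic expression construct. Inhibition expressed as EC50.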

The nature of data set [1]: Drug metabolism in rat liver microsomes at 5 uM after 15 mins. The data set is classed as ADME, Microsome. The settings on record: read-out: Drug metabolism. For orientation: Liver microsomes are a subcellular fraction often used to study metabolism.
A short description of data set [2]: Drug metabolism in human liver microsomes at 5 uM after 15 mins. It is filed as ADME, Microsome. Particulars: read-out: Drug metabolism.
The nature of data set [3]: Inhibition of purified HCV NS5B Cdelta21 polymerase. On the set-up: species or system Hepacivirus hominis.
A short description of data set [4]: Ratio of drug level in liver to plasma in Sprague-Dawley rat at 2 mg/kg, iv and 10 mg/kg, po after 7 hrs. The data set is classed as ADME, organism-based. The method, boiled down:
(§1)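 Sprague–Dawley rats given 2 mg/kg iv in PEG400/saline (70:30) or 10 mg/kg po in PEG400 with 2% Vitamin E TPGS. Liver concentration (ng/g) measured 7 h post dose. Liver-to-plasma ratio taken at the same time.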

The nature of data set [5]: Clearance in Sprague-Dawley rat at 2 mg/kg, iv and 10 mg/kg, po. The data set is classed as ADME, organism-based. The settings on record: in vivo. An outline of the steps: (§2)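 Sprague–Dawley rats, single dose. IV arm at 2 mg/kg in PEG400/saline (70:30), with plasma kinetics determined. Oral arm at 10 mg/kg in PEG400 containing 2% Vitamin E TPGS, compared against the iv data.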

Data set [6] is described as follows: Half life in Sprague-Dawley rat at 2 mg/kg, iv and 10 mg/kg, po. The data set is classed as ADME, organism-based. The settings on record: in vivo. An outline of the steps: as §2
Data set [7] can be described thus: Oral bioavailability in Sprague-Dawley rat at 10 mg/kg. It is filed as ADME, organism-based. Particulars: in vivo. An outline of the steps:
as §2

Data set [8] is described as follows: Volume of distribution at steady state in Sprague-Dawley rat at 2 mg/kg, iv and 10 mg/kg, po. The data set is classed as ADME, organism-based. The settings on record: in vivo, read-out: Vdss. An outline of the steps: as §2
Data set [9] can be described thus: Drug level in Sprague-Dawley rat liver at 2 mg/kg, iv and 10 mg/kg, po after 7 hrs. It is filed as ADME, organism-based. The settings on record: read-out: Drug uptake. An outline of the steps: as §1
The next data set relates to Liver microsomes. As to the kind of experiment: Metabolic stability in human liver microsomes assessed as glutathione conjugates formation at 40 uM in presence of glutathione. It is filed as ADME, Microsome. The method, boiled down: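 Human liver microsomes (1 mg/mL protein) in 100 mM KPi, pH 7.4, with 5 mM MgCl2, 1 mM EDTA and 2 mM NADPH. Trapping agent was 2 mM GSH, or a GSH/stable-label GSH mix (1 mM/1 mM). Compound at 40 µM final, added from a 20 mM stock. Read-out was glutathione conjugate formation.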

A short description of data set [10]: Efflux ratio of compound permeability in human Caco2 cells. The data set is classed as ADME, cell-based. The settings on record: Caco-2.
Data set [11] is described as follows: Apparent permeability from apical to basolateral side of human Caco2 cells. It is filed as ADME, cell-based. The settings on record: Caco-2. In general terms: Caco-2 monolayers are a common model of the intestinal barrier.

A word on the EC50: it is the midpoint of the concentration-response curve. Regarding `CN1C/C=C/CCNC(=O)Cn2c(-c3ccoc3)c(C3CCCCC3)c3ccc(cc32)C(=O)NS1(=O)=O`, the EC50 in the data set on Hepatitis C virus is 720 nM.

For the compound `COc1ccc(-c2c(C3CCCCC3)c3ccc4cc3n2CC(=O)NCCCCCN(C)S(=O)(=O)NC4=O)cc1`, the EC50 in the data set with Hepatitis C virus was found to be 350 nM.

For `O=C1Cn2c(-c3ccoc3)c(C3CCCCC3)c3ccc(cc32)C(=O)NCC/C=C/CCCN1`, the metabolised at 0.25 h, 5 µM in data set [1] and in data set [2] was above 95% each time. In addition, the EC50 in the data set with Hepatitis C virus is 2600 nM.

As a reminder, the IC50 is the concentration needed to halve the response being measured. Consider `COc1ccc(-c2c(C3CCCCC3)c3ccc4cc3n2CC(=O)NCCN(C)CCNS(=O)(=O)NC4=O)cc1`, for which the EC50 in the data set on Hepatitis C virus was 3470 nM. In [3], this compound had an IC50 of 440 nM.

In the case of `O=C1Cn2c(-c3ccoc3)c(C3CCCCC3)c3ccc(cc32)C(=O)NCCCCCCN1`, the metabolised at 0.25 h, 5 µM in [1] and in data set [2] was above 95% throughout. Also, the EC50 with Hepatitis C virus was found to be 4300 nM. Half-maximal inhibition in [3] (IC50) required 9500 nM.

As to `COc1ccc2c(c1)OCC(=O)N(C)CCOCCN(C)S(=O)(=O)NC(=O)c1ccc3c(C4CCCCC4)c-2n(C)c3c1`, the metabolised at 0.25 h, 5 µM came to 52% in data set [1] and 69% in data set [2]. For the same compound, the EC50 in the data set with Hepatitis C virus was found to be 150 nM. In [3], this compound showed an IC50 of 56 nM.

Regarding `CC(C)n1c2c(C3CCCCC3)c3ccc(cc31)C(=O)NS(=O)(=O)N(C)CCOCCN(C)C(=O)COc1ccccc1-2`, the figures for the metabolised at 0.25 h, 5 µM in [1] and in data set [2] were 35% and 64%, respectively. Besides, the EC50 with Hepatitis C virus is 11900 nM. In addition, the IC50 in data set [3] turned out to be 1660 nM.

For the compound `CN1CCCCNC(=O)Cn2c(-c3ccoc3)c(C3CCCCC3)c3ccc(cc32)C(=O)NS1(=O)=O`, in the data set on Hepatitis C virus, the EC50 amounted to 1580 nM. Besides, the IC50 in data set [3] is 110 nM.

For the compound `CN1CCCCN(C)S(=O)(=O)NC(=O)c2ccc3c(C4CCCCC4)c(-c4ccc(Cl)cc4)n(c3c2)CC1=O`, the EC50 in the data set on Hepatitis C virus was 530 nM.

A word on the Kp: it is the ratio of the level in a tissue or fluid to that in plasma or blood. Usually half-life stands for how long it takes for the measured level to halve. High values mean slow loss, low ones fast loss. One may read the bioavailability as the share of a dose that reaches the circulation, judged against a reference dose that is usually intravenous. Higher therefore signals much systemic uptake. Take `CN1CCCCN(C)S(=O)(=O)NC(=O)c2ccc3c(C4CCCCC4)c(n(C)c3c2)-c2ccccc2OCC1=O`: the results for the metabolised at 0.25 h, 5 µM in data set [1] and in data set [2] were 60% and 92%, respectively. Besides, the concentration ratio (Kp) at 7 h in data set [4] was determined as 99. The EC50 in the data set on Hepatitis C virus was found to be 310 nM. In data set [5], this compound gave a clearance of 128 mL/min/kg. Also, the IC50 in data set [3] was determined as 97 nM. The compound also gave a half-life in data set [6] of 18 min. In data set [7], this compound gave a bioavailability of 9%. The Vd in [8] was 2.6 L/kg. The concentration at 7 h in [9] came to 1520 ng/g.

Take `CN1CCCCCNC(=O)COc2ccc(F)cc2-c2c(C3CCCCC3)c3ccc(cc3n2C)C(=O)NS1(=O)=O`: the metabolised at 0.25 h, 5 µM was 56% in data set [1] and 59% in [2]. Further, in the data set with Hepatitis C virus, the EC50 amounted to 680 nM. The compound further showed an IC50 in [3] of 88 nM.

As to `CN1CCCCCNC(=O)Cn2c(-c3ccoc3)c(C3CCCCC3)c3ccc(cc32)C(=O)NS1(=O)=O`, the metabolised at 0.25 h, 5 µM worked out at 63% in data set [1] and 67% in data set [2]. Besides, in data set [4], the Kp at 7 h was found to be 150. In addition, the EC50 in the data set with Hepatitis C virus came to 790 nM. The same compound gave a clearance in data set [5] of 123 mL/min/kg. Besides, in data set [6], the half-life was 24 min. The bioavailability in data set [7] worked out at 40%. The Vd in data set [8] worked out at 2.4 L/kg. Besides, the concentration at 7 h in data set [9] is 3740 ng/g.

As for `CN1CCOCCN(C)S(=O)(=O)NC(=O)c2ccc3c(C4CCCCC4)c(n(C)c3c2)-c2ccccc2OCC1=O`, the metabolised at 0.25 h, 5 µM in [1] stood at 50%; in data set [2], 65%. In addition, the Kp at 7 h in data set [4] was 64. Moreover, the concentration giving a half-maximal response (EC50) in the data set with Hepatitis C virus was determined as 190 nM. This compound showed a clearance in data set [5] of 115 mL/min/kg. The same compound had an IC50 in [3] of 110 nM. The same compound showed a half-life in [6] of 60 min. Further, the Stability entry in the data set with Liver microsomes was “Stable”. Moreover, the bioavailability in data set [7] came out at 14%. In addition, the Vd in data set [8] was found to be 7 L/kg. For the same compound, in [9], the concentration at 7 h came out at 1720 ng/g.

In general, efflux ratio refers to a quotient of directional permeabilities that is used to spot active efflux. A word on the Papp A→B: it is the apparent permeability from the apical to the basolateral side of a cell layer. Regarding `O=C1Cn2c(-c3ccoc3)c(C3CCCCC3)c3ccc(cc32)C(=O)NS(=O)(=O)C/C=C/CCN1`, the EC50 with Hepatitis C virus was found to be 7500 nM. In [10], the efflux ratio is above 25. The Papp A→B in [11] is below 1 ×10⁻⁶ cm/s.

Turning to `CN1CCCCCNC(=O)Cn2c(-c3ccccc3)c(C3CCCCC3)c3ccc(cc32)C(=O)NS1(=O)=O`, in the data set with Hepatitis C virus, the EC50 is 430 nM.

Take `COc1ccc(-c2c(C3CCCCC3)c3ccc4cc3n2CC(=O)NCCCCN(C)S(=O)(=O)NC4=O)cc1`: the half-maximal effective concentration (EC50) with Hepatitis C virus stood at 1760 nM. Half-maximal inhibition in [3] (IC50) required 180 nM.

As for `COc1ccc2c(c1)OCC(=O)N(C)CCCCN(C)S(=O)(=O)NC(=O)c1ccc3c(C4CCCCC4)c-2n(C)c3c1`, the metabolised at 0.25 h, 5 µM was determined as 64% in [1] and 96% in [2]. For the same compound, the EC50 in the data set on Hepatitis C virus was determined as 170 nM. The half-maximal inhibitory concentration (IC50) in data set [3] amounted to 54 nM.

For the compound `CN1CCCCCNC(=O)COc2ccccc2-c2c(C3CCCCC3)c3ccc(cc3n2C)C(=O)NS1(=O)=O`, the metabolised at 0.25 h, 5 µM in data set [1] is 44%; in data set [2], 71%. In the data set on Hepatitis C virus, the EC50 came to 180 nM. In data set [3], this compound registered an IC50 of 33 nM.

As for `CN1CCCCCNC(=O)COc2cc(F)ccc2-c2c(C3CCCCC3)c3ccc(cc3n2C)C(=O)NS1(=O)=O`, the metabolised at 0.25 h, 5 µM came out at 58% in data set [1] and 81% in data set [2]. For the same compound, the half-maximal effective concentration (EC50) in the data set on Hepatitis C virus amounted to 460 nM. Also, the IC50 in data set [3] is 110 nM.

For `O=C1Cn2c(-c3ccoc3)c(C3CCCCC3)c3ccc(cc32)C(=O)NCC/C=C/CCN1`, the metabolised at 0.25 h, 5 µM in data set [1] and in data set [2] was above 95% each time. Further, in the data set on Hepatitis C virus, the EC50 came out at 3400 nM. In [3], this compound gave an IC50 of 2200 nM.

Consider `COc1ccc(-c2c(C3CCCCC3)c3ccc4cc3n2CC(=O)NN(C)CCN2CCN(CC2)S(=O)(=O)NC4=O)cc1`, for which the concentration for a half-maximal effect (EC50) in the data set on Hepatitis C virus is 3500 nM.

In the case of `CN1CCCCNC(=O)COc2ccccc2-c2c(C3CCCCC3)c3ccc(cc3n2C)C(=O)NS1(=O)=O`, in the data set on Hepatitis C virus, the EC50 turned out to be 7560 nM. The same compound returned an IC50 in data set [3] of 1900 nM.

For `CN1CCN2CCN(CC2)C(=O)COc2ccccc2-c2c(C3CCCCC3)c3ccc(cc3n2C)C(=O)NS1(=O)=O`, the metabolised at 0.25 h, 5 µM in [1] worked out at 35%; in [2], 56%. Besides, in the data set on Hepatitis C virus, the EC50 was 240 nM. Also, in data set [3], inhibition was half-maximal at 140 nM (IC50).

Turning to `CN1CCCCCNC(=O)Cn2c(-c3ccc(Cl)cc3)c(C3CCCCC3)c3ccc(cc32)C(=O)NS1(=O)=O`, the EC50 in the data set with Hepatitis C virus stood at 590 nM. The IC50 in [3] is 190 nM.

In the case of `CN1CCOCCN(C)S(=O)(=O)NC(=O)c2ccc3c(C4CCCCC4)c(n(C4CCCC4)c3c2)-c2ccccc2OCC1=O`, the figures for the metabolised at 0.25 h, 5 µM in data set [1] and in data set [2] were 40% and 74%, respectively. Moreover, in the data set on Hepatitis C virus, the EC50 came to 15700 nM. In addition, in data set [3], inhibition was half-maximal at 1490 nM (IC50).

(Values after ChEMBL document CHEMBL2040713, “Finger-loop inhibitors of the HCV NS5b polymerase. Part 1: Discovery and optimization of novel 1,6- and 2,6-macrocyclic indole series” (Bioorg Med Chem Lett, 2012).)
